The target in data set [1] is T1, Centromere-associated protein E (Homo sapiens, UniProt Q02224). The data set is described as follows: Inhibition of ATPase activity of CENP-E motor domain (unknown origin) by high throughput screening assay.
In data set [2] the target is T1, Centromere-associated protein E. The data set is described as follows: Inhibition of human ATPase activity of CENP-E motor domain assessed as ADP production after 60 mins by ADP-Glo luminescence assay.
For the next data set, the system named is HeLa. The data set is described as follows: Induction of mitotic arrest in human HeLa cells assessed as accumulation of phosphorylated histone H3 after 16 hrs by FACS analysis. Type of data set: functional, cell-based. The method, boiled down: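 HeLa cells scored for phosphorylated histone H3 positive cell count (%) by FACS. EC50 is the concentration giving a response halfway between baseline and maximum p-HH3 positive count.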

Data set [3] can be described thus: Permeability of the compound at pH 7.4 by PAMPA. Type of data set: ADME. Particulars: read-out: permeability. In outline: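 Passive permeability measured in a parallel artificial membrane permeability assay (PAMPA) system at pH 7.4, reported in nm/sec.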

Each structure is given as a SMILES string.

T1 sequence (Q02224 whole entry, the tested form may be a part): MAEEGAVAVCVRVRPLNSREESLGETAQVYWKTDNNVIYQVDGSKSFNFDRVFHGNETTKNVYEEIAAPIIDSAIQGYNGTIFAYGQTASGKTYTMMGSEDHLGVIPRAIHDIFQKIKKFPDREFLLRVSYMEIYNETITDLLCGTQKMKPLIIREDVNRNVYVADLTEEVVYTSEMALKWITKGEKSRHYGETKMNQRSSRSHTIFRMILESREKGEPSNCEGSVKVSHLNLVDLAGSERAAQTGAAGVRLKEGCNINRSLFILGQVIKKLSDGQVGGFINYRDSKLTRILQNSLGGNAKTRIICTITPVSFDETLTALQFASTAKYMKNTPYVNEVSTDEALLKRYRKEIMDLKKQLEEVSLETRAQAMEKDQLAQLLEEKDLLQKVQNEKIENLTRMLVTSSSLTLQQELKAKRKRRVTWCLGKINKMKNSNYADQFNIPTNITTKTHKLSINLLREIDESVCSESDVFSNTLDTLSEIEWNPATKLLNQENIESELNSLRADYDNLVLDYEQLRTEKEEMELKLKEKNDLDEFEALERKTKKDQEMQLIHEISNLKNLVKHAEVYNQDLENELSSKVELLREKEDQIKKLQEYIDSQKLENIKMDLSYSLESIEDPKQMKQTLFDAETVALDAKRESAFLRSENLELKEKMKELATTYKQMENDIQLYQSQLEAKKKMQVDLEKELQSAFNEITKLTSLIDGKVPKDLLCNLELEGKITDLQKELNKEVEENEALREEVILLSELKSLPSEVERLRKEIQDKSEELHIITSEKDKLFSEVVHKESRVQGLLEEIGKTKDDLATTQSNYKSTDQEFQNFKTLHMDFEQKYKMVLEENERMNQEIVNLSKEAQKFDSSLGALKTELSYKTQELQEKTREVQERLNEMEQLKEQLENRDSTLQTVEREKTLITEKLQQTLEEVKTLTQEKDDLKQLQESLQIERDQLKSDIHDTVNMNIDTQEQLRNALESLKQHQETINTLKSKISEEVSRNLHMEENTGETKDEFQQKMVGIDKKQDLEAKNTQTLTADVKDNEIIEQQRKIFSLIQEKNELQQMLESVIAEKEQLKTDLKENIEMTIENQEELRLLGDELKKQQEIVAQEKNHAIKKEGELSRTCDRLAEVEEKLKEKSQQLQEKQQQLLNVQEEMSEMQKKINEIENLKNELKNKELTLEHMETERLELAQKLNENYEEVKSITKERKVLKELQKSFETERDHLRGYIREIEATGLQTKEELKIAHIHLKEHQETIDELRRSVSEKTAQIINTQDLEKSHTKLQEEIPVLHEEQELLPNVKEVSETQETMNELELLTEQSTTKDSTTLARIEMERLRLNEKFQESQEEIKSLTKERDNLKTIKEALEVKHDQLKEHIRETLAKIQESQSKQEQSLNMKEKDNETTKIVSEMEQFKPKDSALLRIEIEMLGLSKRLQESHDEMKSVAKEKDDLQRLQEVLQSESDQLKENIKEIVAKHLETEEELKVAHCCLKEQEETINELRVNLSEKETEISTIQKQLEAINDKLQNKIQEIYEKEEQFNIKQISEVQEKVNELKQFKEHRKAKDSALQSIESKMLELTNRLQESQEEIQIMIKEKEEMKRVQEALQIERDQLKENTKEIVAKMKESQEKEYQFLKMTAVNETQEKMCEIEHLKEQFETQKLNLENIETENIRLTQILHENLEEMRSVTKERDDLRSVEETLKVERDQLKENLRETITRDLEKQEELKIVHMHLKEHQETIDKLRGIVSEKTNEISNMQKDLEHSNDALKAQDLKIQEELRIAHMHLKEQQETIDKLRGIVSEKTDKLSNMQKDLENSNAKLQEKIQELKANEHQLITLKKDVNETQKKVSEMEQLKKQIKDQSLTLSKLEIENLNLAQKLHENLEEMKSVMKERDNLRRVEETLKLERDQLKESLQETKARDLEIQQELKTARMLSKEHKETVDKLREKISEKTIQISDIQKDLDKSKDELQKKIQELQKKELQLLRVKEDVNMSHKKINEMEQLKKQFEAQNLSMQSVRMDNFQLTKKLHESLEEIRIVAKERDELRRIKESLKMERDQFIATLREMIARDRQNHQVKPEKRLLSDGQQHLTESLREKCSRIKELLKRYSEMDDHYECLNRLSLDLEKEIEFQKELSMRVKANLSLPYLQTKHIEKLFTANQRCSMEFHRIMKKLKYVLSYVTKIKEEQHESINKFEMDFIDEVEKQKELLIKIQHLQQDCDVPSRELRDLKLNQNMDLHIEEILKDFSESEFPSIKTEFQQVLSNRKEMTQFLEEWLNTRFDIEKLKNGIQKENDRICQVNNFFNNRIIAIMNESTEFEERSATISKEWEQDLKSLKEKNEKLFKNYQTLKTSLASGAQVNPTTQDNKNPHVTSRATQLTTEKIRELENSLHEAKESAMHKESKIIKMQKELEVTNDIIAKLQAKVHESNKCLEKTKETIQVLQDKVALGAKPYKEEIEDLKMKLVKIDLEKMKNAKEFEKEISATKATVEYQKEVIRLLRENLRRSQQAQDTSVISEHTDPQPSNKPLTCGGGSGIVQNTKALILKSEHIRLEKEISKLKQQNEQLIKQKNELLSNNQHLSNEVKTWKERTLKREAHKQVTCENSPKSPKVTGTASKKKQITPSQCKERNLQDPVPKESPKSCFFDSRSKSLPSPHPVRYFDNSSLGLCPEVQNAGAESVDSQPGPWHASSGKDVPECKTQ

As for `CN(Cc1cc(C(F)(F)F)cc(C(F)(F)F)c1)C(=O)c1c(-c2ccc(F)cc2)c2cscc2c(=O)n1C`, the IC50 in data set [1] was 2100 nM.

As for `CN(Cc1ccc(Cl)c(Cl)c1)C(=O)c1c(-c2ccc(F)cc2)c2cscc2c(=O)n1C`, the IC50 in data set [2] and in data set [1] was 1500 nM in each case.

Take `CN(Cc1ccc(Cl)c(Cl)c1)C(=O)c1c(-c2ccc(F)cc2)c2cscc2c(=O)n1CCO`: the IC50 in data set [2] was determined as 1800 nM.

Take `CN(C)CCn1c(C(=O)N(C)Cc2ccc(Cl)c(Cl)c2)c(-c2ccc(F)cc2)c2cscc2c1=O`: the IC50 in data set [2] amounted to 72 nM.

`CN(C)CCCn1c(C(=O)N(C)Cc2ccc(Cl)c(Cl)c2)c(-c2ccc(F)cc2)c2cscc2c1=O`: in data set [2], the IC50 came out at 300 nM.

`CN(C)CCN(Cc1ccc(Cl)c(Cl)c1)C(=O)c1c(-c2ccc(F)cc2)c2cscc2c(=O)n1C`: in data set [2], the IC50 is 100 nM.

Regarding `CN(C)CCN(Cc1ccc(Cl)c(Cl)c1)C(=O)c1c(-c2ccc(F)cc2)c2ccccc2n1C`, the IC50 in data set [2] was determined as 8500 nM.

For `Cc1c(C(=O)N(CCN(C)C)Cc2ccc(Cl)c(Cl)c2)n(-c2ccc(F)cc2)c2ccccc12`, the IC50 in data set [2] was determined as 2100 nM.

With `CN(C)CCN(Cc1ccc(Cl)c(Cl)c1)C(=O)c1cc2sccc2n1-c1ccc(F)cc1`, the IC50 in data set [2] is 2000 nM.

For `Cc1csc2cc(C(=O)N(CCN(C)C)Cc3ccc(Cl)c(Cl)c3)n(-c3ccc(F)cc3)c12`, the IC50 in data set [2] worked out at 370 nM.

Regarding `CN(C)CCN(Cc1ccc(Cl)c(Cl)c1)C(=O)c1cc2scc(Br)c2n1-c1ccc(F)cc1`, the IC50 in data set [2] amounted to 32 nM. Besides, the EC50 with HeLa is 3000 nM. Moreover, the Papp in data set [3] came to 4.1 ×10⁻⁶ cm/s.

As for `CN(C)CCN(Cc1ccc(Cl)c(Cl)c1)C(=O)c1cc2scc(Cl)c2n1-c1ccc(F)cc1`, the IC50 in data set [2] is 35 nM.

As to `CN(C)CCN(Cc1ccc(Cl)c(Cl)c1)C(=O)c1cc2scc(C(F)(F)F)c2n1-c1ccc(F)cc1`, the half-inhibitory concentration (IC50) in data set [2] came out at 140 nM.

Turning to `CN(C)CCN(Cc1ccc(Cl)c(Cl)c1)C(=O)c1cc2scc(C#N)c2n1-c1ccc(F)cc1`, the IC50 in data set [2] turned out to be 540 nM.

For `CN(C)CCN(Cc1ccc(Cl)c(Cl)c1)C(=O)c1nc2cccc(Br)n2c1-c1ccc(F)cc1`, the IC50 in data set [2] is 50 nM. The EC50 in the data set on HeLa is 1540 nM. In addition, in data set [3], the Papp came to 35.3 ×10⁻⁶ cm/s.

Broadly, the IC50 is the concentration that inhibits the measured activity by half. Broadly, the EC50 is the concentration needed to bring the measured effect to its halfway point.
